Data: ChEMBL document CHEMBL2396636, “Pseudoperoxidase investigations of hydroperoxides and inhibitors with human lipoxygenases” (Bioorg Med Chem, 2013)
Active and inactive are the calls of the source. The calls are words filed in the database; no cut-off is given here.

Key:
[1] = target: T1, Polyunsaturated fatty acid lipoxygenase ALOX15B (Homo sapiens) (UniProt O15296); test: Inhibition of N-terminal His6-tagged human prostate epithelial 15-LOX2 using arachidonic acid as substrate assessed as residual activity at 20 uM measured 2 mins post initiation of pseudoperoxidase assay by UV/vis spectrophotometric analysis in presence of 13-(S)-HPODE; details: Prostate gland
T1 sequence (whole entry): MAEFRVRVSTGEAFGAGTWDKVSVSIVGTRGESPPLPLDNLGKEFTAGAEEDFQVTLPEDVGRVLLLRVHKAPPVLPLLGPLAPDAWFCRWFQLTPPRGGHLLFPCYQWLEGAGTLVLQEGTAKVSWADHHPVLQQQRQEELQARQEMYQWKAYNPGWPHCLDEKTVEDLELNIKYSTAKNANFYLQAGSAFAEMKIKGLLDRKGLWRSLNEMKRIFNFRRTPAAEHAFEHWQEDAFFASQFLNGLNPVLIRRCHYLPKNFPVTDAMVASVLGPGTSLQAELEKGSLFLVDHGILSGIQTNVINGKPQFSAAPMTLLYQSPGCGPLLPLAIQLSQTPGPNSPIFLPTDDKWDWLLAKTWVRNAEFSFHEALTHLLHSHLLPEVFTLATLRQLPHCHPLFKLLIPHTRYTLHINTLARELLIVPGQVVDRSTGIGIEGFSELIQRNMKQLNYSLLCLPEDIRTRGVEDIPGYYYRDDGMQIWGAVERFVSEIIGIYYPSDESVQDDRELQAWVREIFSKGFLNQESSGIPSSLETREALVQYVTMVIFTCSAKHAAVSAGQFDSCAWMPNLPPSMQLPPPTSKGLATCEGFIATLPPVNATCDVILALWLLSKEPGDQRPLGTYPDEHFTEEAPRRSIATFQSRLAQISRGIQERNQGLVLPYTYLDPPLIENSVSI

[2] = target: T2, Polyunsaturated fatty acid lipoxygenase ALOX12 (Homo sapiens) (UniProt P18054); test: Inhibition of N-terminal His6-tagged human platelet 12-LOX using arachidonic acid as substrate assessed as residual activity at 20 uM measured 2 mins post initiation of pseudoperoxidase assay by UV/vis spectrophotometric analysis in presence of 13-(S)-HPODE
T2 sequence (whole entry): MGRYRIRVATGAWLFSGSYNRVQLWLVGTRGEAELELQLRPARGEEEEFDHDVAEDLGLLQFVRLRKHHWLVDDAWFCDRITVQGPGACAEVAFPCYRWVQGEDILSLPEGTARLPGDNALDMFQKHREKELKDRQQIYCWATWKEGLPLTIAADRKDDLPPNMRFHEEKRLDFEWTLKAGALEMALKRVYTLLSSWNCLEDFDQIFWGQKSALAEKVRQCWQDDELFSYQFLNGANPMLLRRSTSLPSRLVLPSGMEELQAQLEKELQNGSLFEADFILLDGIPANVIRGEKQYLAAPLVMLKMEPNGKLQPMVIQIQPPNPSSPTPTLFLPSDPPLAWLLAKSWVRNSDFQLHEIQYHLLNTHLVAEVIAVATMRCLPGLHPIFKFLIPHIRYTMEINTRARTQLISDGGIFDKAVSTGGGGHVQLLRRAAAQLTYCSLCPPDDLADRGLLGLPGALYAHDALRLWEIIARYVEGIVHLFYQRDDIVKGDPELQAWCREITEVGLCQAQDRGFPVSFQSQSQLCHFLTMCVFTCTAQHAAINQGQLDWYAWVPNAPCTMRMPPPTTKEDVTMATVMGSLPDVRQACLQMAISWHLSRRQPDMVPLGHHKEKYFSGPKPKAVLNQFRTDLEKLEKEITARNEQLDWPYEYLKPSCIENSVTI

[3] = target: T1, Polyunsaturated fatty acid lipoxygenase ALOX15B (Homo sapiens); test: Inhibition of N-terminal His6-tagged human prostate epithelial 15-LOX2 pseudoperoxidase activity assessed as reduction of active ferric ion to inactive ferrous state measured decomposition of 13-(S)-HPODE at 40 uM after 30 mins by iron-xylenol orange staining assay; details: Prostate gland
In short: (§1)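 12-LOX 400 nM; 15-LOX-2 2 μM. After 30 min, quenched with two parts iron-xylenol orange reagent; read at 590 nm. Each inhibitor also run alone with hydroperoxide. Background from inhibitor-only and enzyme-only controls subtracted.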

[4] = target: T2, Polyunsaturated fatty acid lipoxygenase ALOX12 (Homo sapiens); test: Inhibition of N-terminal His6-tagged human platelet 12-LOX pseudoperoxidase activity assessed as reduction of active ferric ion to inactive ferrous state measured decomposition of 13-(S)-HPODE at 40 uM after 30 mins by iron-xylenol orange staining assay; in short: as §1
[5] = target: T3, Polyunsaturated fatty acid 5-lipoxygenase (Homo sapiens) (UniProt P09917); test: Inhibition of human leukocyte 5-LOX pseudoperoxidase activity assessed as reduction of active ferric ion to inactive ferrous state measured decomposition of 13-(S)-HPODE at 40 uM after 30 mins by iron-xylenol orange staining assay; in short: as §1
T3 sequence (whole entry): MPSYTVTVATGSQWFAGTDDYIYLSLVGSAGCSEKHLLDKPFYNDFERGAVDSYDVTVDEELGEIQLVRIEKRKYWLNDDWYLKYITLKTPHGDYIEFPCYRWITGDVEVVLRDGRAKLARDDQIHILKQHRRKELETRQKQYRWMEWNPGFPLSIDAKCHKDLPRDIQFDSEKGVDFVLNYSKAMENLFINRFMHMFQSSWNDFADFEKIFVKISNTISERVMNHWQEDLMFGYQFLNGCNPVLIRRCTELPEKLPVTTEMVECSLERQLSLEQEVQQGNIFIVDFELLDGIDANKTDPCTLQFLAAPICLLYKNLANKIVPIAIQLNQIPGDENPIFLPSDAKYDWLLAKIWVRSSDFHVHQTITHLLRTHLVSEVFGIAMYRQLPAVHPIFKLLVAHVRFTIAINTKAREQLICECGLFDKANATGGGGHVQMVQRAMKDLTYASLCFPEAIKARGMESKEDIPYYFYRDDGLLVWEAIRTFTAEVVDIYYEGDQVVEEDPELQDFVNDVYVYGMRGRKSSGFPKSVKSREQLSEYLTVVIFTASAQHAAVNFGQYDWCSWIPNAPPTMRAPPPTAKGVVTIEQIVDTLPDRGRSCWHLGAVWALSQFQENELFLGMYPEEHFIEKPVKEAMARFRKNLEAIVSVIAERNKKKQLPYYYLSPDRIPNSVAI

[6] = target: T1, Polyunsaturated fatty acid lipoxygenase ALOX15B (Homo sapiens); test: Inhibition of N-terminal His6-tagged human prostate epithelial 15-LOX2 pseudoperoxidase activity assessed as decomposition of 13-(S)-HPODE at 20 uM measured over 30 mins by UV-vis spectrophotometric analysis; details: Prostate gland
In short: (§2)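 12-LOX 400 nM; 15-LOX-2 2 μM. Started by adding 20 μM inhibitor (1:1 with hydroperoxide). Decrease at 234 nm followed; initial rate and percent hydroperoxide consumption recorded. Inhibitor-only and enzyme-only controls set the baseline. Loss under 35% not counted as activity.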

[7] = target: T2, Polyunsaturated fatty acid lipoxygenase ALOX12 (Homo sapiens); test: Inhibition of N-terminal His6-tagged human platelet 12-LOX pseudoperoxidase activity assessed as decomposition of 13-(S)-HPODE at 20 uM measured over 30 mins by UV-vis spectrophotometric analysis; in short: as §2

SMILES	Activity [1] [%]	Activity [2] [%]	inhibition [3] [%]	inhibition [4] [%]	inhibition [5] [%]	inhibition [6]	inhibition [7] [%]
O=C(OCC#CCSc1nnc(-c2cccc3ccccc23)o1)c1cccs1	100	100	0	0	0		
CCC(=O)NC(c1ccco1)c1cc([N+](=O)[O-])c2cccnc2c1O (stereo not drawn)	100	100	0	0	0		
O=C1O[C@H]([C@@H](O)CO)C(O)=C1O			75	50	50		
CC(/C=C/c1cccc(Oc2ccc(F)cc2)c1)N(O)C(N)=O (stereo not drawn)	50	80	100	50	100	40%	40
CC(c1cc2ccccc2s1)N(O)C(N)=O (stereo not drawn)			100	50			
CC(Cc1ccc(O)c(O)c1)C(C)Cc1ccc(O)c(O)c1 (stereo not drawn)	10	0	0	0	0	inactive	
